ChEMBL document CHEMBL3045605, “Synthesis and anticancer evaluation of novel 3,5-diaryl-thiazolo[4,5-d]pyrimidin-2-one derivatives” (2013)

What was measured:
Assay type in all cases: functional
OVCAR-5 = assay: Anticancer activity against Homo sapiens (human) OVCAR5 cells assessed as cell growth at 10 uM by SRB assay; conditions: read-out: Activity
How it was run: (§1)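 Single-dose screen in the NCI 60-human-tumour-cell-line panel (nine cancer types) at 10−5 M. Cell growth was estimated by sulforhodamine B protein staining and reported as percent growth of treated cells relative to untreated controls.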

NCI-H460 [1] = assay: Anticancer activity against Homo sapiens (human) NCI-H460 cells assessed as cell growth at 10 uM by SRB assay; conditions: read-out: Activity; how it was run: as §1
SR = assay: Anticancer activity against Homo sapiens (human) SR cells assessed as cell growth at 10 uM by SRB assay; conditions: read-out: Activity
How it was run: (§2)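 NCI 60-cell human tumour panel (leukemia, melanoma, lung, colon, CNS, breast, ovarian, prostate, renal lines) given a single 10−5 M dose. Growth is expressed as percent growth of treated cells relative to untreated controls, with cell growth/viability estimated by sulforhodamine B protein staining.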

TK-10 = assay: Anticancer activity against Homo sapiens (human) TK10 cells by SRB assay
How it was run: (§3)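 NCI five-dose follow-up on the 60-line human tumour panel at tenfold dilutions from 10−4 to 10−8 M, with growth read by sulforhodamine B protein assay against untreated controls. For each cell line, GI50 (half growth inhibition), TGI (total growth inhibition) and LC50 (50% death of initial cells) are calculated as molar concentrations.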

A498 [2] = assay: Anticancer activity against Homo sapiens (human) A498 cells by SRB assay
How it was run: (§4)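 NCI 60-line panel, five tenfold dilutions from 10−4 to 10−8 M, growth read by sulforhodamine B staining against untreated controls. From the dose–response per line: GI50 (molar concentration giving half growth inhibition), TGI (molar concentration giving total growth inhibition, cytostatic) and LC50 (molar concentration killing 50% of initial cells, cytotoxic).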

SN12C = assay: Anticancer activity against Homo sapiens (human) SN12C cells assessed as cell growth at 10 uM by SRB assay; conditions: read-out: Activity; how it was run: as §1
SF-295 = assay: Anticancer activity against Homo sapiens (human) SF295 cells assessed as cell growth at 10 uM by SRB assay; conditions: read-out: Activity; how it was run: as §1
Hs-578T = assay: Anticancer activity against Homo sapiens (human) Hs 578T cells assessed as cell growth at 10 uM by SRB assay; conditions: read-out: Activity
How it was run: (§5)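 NCI 60-cell human tumour panel (nine cancer types) screened at one concentration, 10−5 M. Cell growth estimated by sulforhodamine B protein staining and reported as percent growth of treated cells relative to untreated controls.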

SK-OV-3 = assay: Anticancer activity against Homo sapiens (human) SKOV3 cells assessed as cell growth at 10 uM by SRB assay; conditions: read-out: Activity; how it was run: as §1
SK-MEL-28 [3] = assay: Anticancer activity against Homo sapiens (human) SK-MEL-28 cells by SRB assay
How it was run: (§6)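 Five-dose NCI 60-cell-line panel testing at tenfold dilutions from 10−4 to 10−8 M, with growth read by sulforhodamine B protein staining. For each cell line: GI50 is the molar concentration giving half growth inhibition; TGI is total growth inhibition (cytostatic); LC50 is the molar concentration killing 50% of the initial cells (cytotoxic).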

[4] = Anticancer activity against Homo sapiens (human) NCI-322M cells by SRB assay; how it was run: as §6
NCI-H23 [5] = assay: Anticancer activity against Homo sapiens (human) NCI-H23 cells assessed as cell growth at 10 uM by SRB assay; conditions: read-out: Activity; how it was run: as §1
UACC-257 = assay: Anticancer activity against Homo sapiens (human) UACC257 cells assessed as cell growth at 10 uM by SRB assay; conditions: read-out: Activity; how it was run: as §2
NCI-H23 [6] = assay: Anticancer activity against Homo sapiens (human) NCI-H23 cells by SRB assay; how it was run: as §6
OVCAR-3 = assay: Anticancer activity against Homo sapiens (human) OVCAR3 cells by SRB assay; how it was run: as §6
A549 = assay: Anticancer activity against Homo sapiens (human) A549/ATCC cells assessed as cell growth at 10 uM by SRB assay; conditions: read-out: Activity; how it was run: as §5
NCI/ADR-RES [7] = assay: Anticancer activity against Homo sapiens (human) NCI/ADR-RES cells by SRB assay; how it was run: as §6
COLO 205 = assay: Anticancer activity against Homo sapiens (human) COLO205 cells by SRB assay; how it was run: as §4
[8] = Anticancer activity against Homo sapiens (human) RPMI8266 cells by SRB assay; how it was run: as §6
U-251 = assay: Anticancer activity against Homo sapiens (human) U251 cells by SRB assay; how it was run: as §3
CCRF-CEM = assay: Anticancer activity against Homo sapiens (human) CCRF-CEM cells by SRB assay; how it was run: as §4
NCI/ADR-RES [9] = assay: Anticancer activity against Homo sapiens (human) NCI/ADR-RES cells assessed as cell growth at 10 uM by SRB assay; conditions: read-out: Activity; how it was run: as §1
SF-539 [10] = assay: Anticancer activity against Homo sapiens (human) SF539 cells assessed as cell growth at 10 uM by SRB assay; conditions: read-out: Activity; how it was run: as §1
A498 [11] = assay: Anticancer activity against Homo sapiens (human) A498 cells assessed as cell growth at 10 uM by SRB assay; conditions: read-out: Activity; how it was run: as §5
SK-MEL-2 = assay: Anticancer activity against Homo sapiens (human) SK-MEL-2 cells assessed as cell growth at 10 uM by SRB assay; conditions: read-out: Activity; how it was run: as §1
SK-MEL-28 [12] = assay: Anticancer activity against Homo sapiens (human) SK-MEL-28 cells assessed as cell growth at 10 uM by SRB assay; conditions: read-out: Activity; how it was run: as §1
MDA-MB-231 = assay: Anticancer activity against Homo sapiens (human) MDA-MB-231/ATCC cells by SRB assay; how it was run: as §4
SNB-19 = assay: Anticancer activity against Homo sapiens (human) SNB19 cells assessed as cell growth at 10 uM by SRB assay; conditions: read-out: Activity; how it was run: as §1
SNB-75 = assay: Anticancer activity against Homo sapiens (human) SNB75 cells by SRB assay; how it was run: as §6
NCI-H522 = assay: Anticancer activity against Homo sapiens (human) NCI-H522 cells by SRB assay; how it was run: as §6
HCT-15 = assay: Anticancer activity against Homo sapiens (human) HCT15 cells assessed as cell growth at 10 uM by SRB assay; conditions: read-out: Activity; how it was run: as §5
BT-549 = assay: Anticancer activity against Homo sapiens (human) BT549 cells assessed as cell growth at 10 uM by SRB assay; conditions: read-out: Activity; how it was run: as §5
SF-539 [13] = assay: Anticancer activity against Homo sapiens (human) SF539 cells by SRB assay; how it was run: as §6
SF-268 = assay: Anticancer activity against Homo sapiens (human) SF268 cells by SRB assay; how it was run: as §6
CAKI-1 = assay: Anticancer activity against Homo sapiens (human) CAKI-1 cells by SRB assay; how it was run: as §4
NCI-H460 [14] = assay: Anticancer activity against Homo sapiens (human) NCI-H460 cells by SRB assay; how it was run: as §6
EKVX = assay: Anticancer activity against Homo sapiens (human) EKVX cells by SRB assay; how it was run: as §4
K562 = assay: Anticancer activity against Homo sapiens (human) K562 cells by SRB assay; how it was run: as §4

For O=c1sc2c(Cl)nc(-c3ccccc3)nc2n1-c1ccccc1, the growth at 10 µM (OVCAR-5) was 90%, the growth at 10 µM (NCI-H460 [1]) was 78% and the growth at 10 µM (SR) was 8%. The GI50 (TK-10) was 10.5 µM, the GI50 (A498 [2]) was 3.47 µM and the growth at 10 µM (SN12C) was 43%. For the same compound, the growth at 10 µM (SF-295) was 92%, the growth at 10 µM (Hs-578T) was 12% and the growth at 10 µM (SK-OV-3) was 81%. It also gave a GI50 (SK-MEL-28 [3]) of 3.39 µM, an LC50 (SK-MEL-28 [3]) of 69.2 µM and a TGI (SK-MEL-28 [3]; read-out: pTGI (converted)) of 13.2 µM. For the same compound, the GI50 [4] was 14.1 µM, the TGI ([4]; read-out: pTGI (converted)) was 58.9 µM and the growth at 10 µM (NCI-H23 [5]) was 20%. For the same compound, the growth at 10 µM (UACC-257) was 48%, the GI50 (NCI-H23 [6]) was 3.63 µM and the TGI (NCI-H23 [6]; read-out: pTGI (converted)) was 30.9 µM. The GI50 (OVCAR-3) was 1780 nM, the TGI (OVCAR-3; read-out: pTGI (converted)) was 79.4 µM and the growth at 10 µM (A549) was 87%. The GI50 (NCI/ADR-RES [7]) was 21.4 µM, the GI50 (COLO 205) was 11.2 µM and the GI50 [8] was 44.7 µM. For the same compound, the GI50 (U-251) was 3.72 µM, the TGI (U-251; read-out: pTGI (converted)) was 18.6 µM and the GI50 (CCRF-CEM) was 3.8 µM. For the same compound, the growth at 10 µM (NCI/ADR-RES [9]) was 66%, the growth at 10 µM (SF-539 [10]) was 52% and the growth at 10 µM (A498 [11]) was 44%. For the same compound, the growth at 10 µM (SK-MEL-2) was 48%, the growth at 10 µM (SK-MEL-28 [12]) was 9% and the GI50 (MDA-MB-231) was 6.31 µM. For the same compound, the growth at 10 µM (SNB-19) was 70%, the GI50 (SNB-75) was 1860 nM and the CC50 (SNB-75; read-out: pLC50 (the source's name) (converted)) was 56.2 µM. The TGI (SNB-75; read-out: pTGI (converted)) was 13.8 µM, the GI50 (NCI-H522) was 1230 nM and the TGI (NCI-H522; read-out: pTGI (converted)) was 3.02 µM. For the same compound, the growth at 10 µM (HCT-15) was 28%, the growth at 10 µM (BT-549) was 86% and the GI50 (SF-539 [13]) was 11 µM. It also gave a GI50 (SF-268) of 10.5 µM, a TGI (SF-268; read-out: pTGI (converted)) of 38 µM and a GI50 (CAKI-1) of 2340 nM. The LC50 (CAKI-1) was 46.8 µM, the TGI (CAKI-1; read-out: pTGI (converted)) was 5.75 µM and the GI50 (NCI-H460 [14]) was 25.1 µM. For the same compound, the GI50 (EKVX) was 25.7 µM and the GI50 (K562) was 4.07 µM.
